Results reported in ChEMBL document CHEMBL1145445, “Dual aromatase-steroid sulfatase inhibitors” (J Med Chem, 2007).

Experiments:
[1] = target: T1, Aromatase (Homo sapiens, UniProt P11511); experiment: Inhibition of aromatase in JEG3 cell membrane; type: cell-based, JEG-3
T1 sequence (P11511 whole entry): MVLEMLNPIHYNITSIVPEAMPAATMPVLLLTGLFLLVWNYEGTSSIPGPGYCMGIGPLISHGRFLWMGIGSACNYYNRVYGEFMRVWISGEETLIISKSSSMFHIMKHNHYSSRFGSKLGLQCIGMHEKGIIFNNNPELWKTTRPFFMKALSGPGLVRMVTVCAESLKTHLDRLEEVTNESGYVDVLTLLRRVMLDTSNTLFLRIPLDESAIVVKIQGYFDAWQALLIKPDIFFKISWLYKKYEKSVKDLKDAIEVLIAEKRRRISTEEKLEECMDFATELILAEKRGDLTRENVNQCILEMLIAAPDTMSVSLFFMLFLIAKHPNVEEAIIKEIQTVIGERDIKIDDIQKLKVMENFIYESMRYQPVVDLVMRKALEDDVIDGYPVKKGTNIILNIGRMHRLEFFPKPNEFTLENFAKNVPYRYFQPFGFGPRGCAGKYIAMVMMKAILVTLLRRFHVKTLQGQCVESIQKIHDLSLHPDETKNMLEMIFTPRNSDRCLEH

[2] = tested on: Rattus norvegicus; experiment: Inhibition of steroid sulfatase in Wistar rat assessed as liver STS activity at 10 mg/kg, po after 3 hrs
[3] = tested on: Rattus norvegicus; experiment: Inhibition of aromatase in Wistar rat assessed as reduction of PMSG-stimulated plasma estradiol level at 10 mg/kg, po after 24 hrs; type: functional
How it was run: (§1)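 Female Wistar rats got a single sc injection of PMSG (200 IU). Three days later they received a single oral 10 mg/kg dose in THF/propylene glycol (10:90). Plasma estradiol was measured by radioimmunoassay at 3 or 24 h. Results are % inhibition of PMSG-stimulated estradiol, mean ± SE, n = 3, by Student's t test.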

[4] = tested on: Rattus norvegicus; experiment: Inhibition of steroid sulfatase in Wistar rat liver at 10 mg/kg, po; type: functional
How it was run: (§2)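 Female Wistar rats were primed with a single sc injection of PMSG (200 IU). Three days later they were dosed once orally at 10 mg/kg in THF/propylene glycol (10:90). Liver was collected 3 or 24 h after dosing and STS activity assayed. Results are expressed against activity in untreated animals, mean ± SE, n = 3.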

[5] = tested on: Rattus norvegicus; experiment: Inhibition of steroid sulfatase in Wistar rat liver at 10 mg/kg, po after 3 hrs; type: functional; how it was run: as §2
[6] = tested on: Rattus norvegicus; experiment: Inhibition of aromatase in Wistar rat assessed as reduction of PMSG-stimulated plasma estradiol level at 10 mg/kg, po after 3 hrs; type: functional; how it was run: as §1
[7] = tested on: Rattus norvegicus; experiment: Inhibition of steroid sulfatase in Wistar rat assessed as liver STS activity at 10 mg/kg, po after 24 hrs
[8] = target: T2, Steryl-sulfatase (Homo sapiens, UniProt P08842); experiment: Inhibition of steroid sulfatase in JEG3 cell membrane; type: cell-based, JEG-3
T2 sequence (P08842 whole entry): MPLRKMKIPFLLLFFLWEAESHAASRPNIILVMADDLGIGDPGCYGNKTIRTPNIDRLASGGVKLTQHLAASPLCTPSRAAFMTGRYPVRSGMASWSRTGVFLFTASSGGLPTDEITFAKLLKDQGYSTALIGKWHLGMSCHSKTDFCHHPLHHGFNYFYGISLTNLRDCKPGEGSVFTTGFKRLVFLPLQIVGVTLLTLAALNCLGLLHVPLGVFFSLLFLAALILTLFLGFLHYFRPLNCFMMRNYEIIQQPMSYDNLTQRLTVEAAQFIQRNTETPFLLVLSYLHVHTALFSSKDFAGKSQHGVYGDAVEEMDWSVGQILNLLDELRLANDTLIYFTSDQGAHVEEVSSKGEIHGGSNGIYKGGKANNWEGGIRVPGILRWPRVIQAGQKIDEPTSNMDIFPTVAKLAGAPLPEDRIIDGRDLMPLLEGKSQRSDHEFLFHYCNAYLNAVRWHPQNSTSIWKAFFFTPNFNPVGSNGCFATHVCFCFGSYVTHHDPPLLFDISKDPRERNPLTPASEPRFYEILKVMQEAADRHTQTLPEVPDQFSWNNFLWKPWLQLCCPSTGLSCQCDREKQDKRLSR

[9] = target: T1, Aromatase; experiment: Inhibition of aromatase in JEG3 cell membrane at 1 uM; type: cell-based; details: JEG-3, human; read-out: Activity

N#Cc1ccc(N(Cc2ccc(Cl)c(O)c2)n2cnnc2)cc1
IC50 [1]: 0.18 nM

N#Cc1ccc(N(Cc2ccc(OS(N)(=O)=O)c(Br)c2)n2cnnc2)cc1
inhibition in vivo at 10 mg/kg [2]: 98%
inhibition in vivo at 10 mg/kg [3]: 85%
inhibition in vivo at 10 mg/kg [4]: 100%
inhibition in vivo at 10 mg/kg [5]: 100%
inhibition in vivo at 10 mg/kg [6]: 100%
inhibition in vivo at 10 mg/kg [7]: 72%

N#Cc1ccc(N(Cc2cccc(O)c2)n2cnnc2)cc1
IC50 [1]: 2.8 nM

COc1ccc(CN(c2ccc(C#N)cc2)n2cnnc2)cc1OS(N)(=O)=O
IC50 [8]: > 10000 nM

N#Cc1ccc(N(Cc2ccc(O)c(I)c2)n2cnnc2)cc1
IC50 [1]: 0.33 nM

N#Cc1ccc(N(Cc2ccc(OS(N)(=O)=O)c(I)c2)n2cnnc2)cc1
IC50 [1]: 1.5 nM
IC50 [8]: 190 nM

N#Cc1ccc(N(Cc2ccc(Br)c(OS(N)(=O)=O)c2)n2cnnc2)cc1
IC50 [8]: > 10000 nM

N#Cc1ccc(N(Cc2c(F)c(F)c(O)c(F)c2F)n2cnnc2)cc1
IC50 [1]: 159 nM

COc1cc(CN(c2ccc(C#N)cc2)n2cnnc2)ccc1O
IC50 [1]: 2.8 nM

N#Cc1ccc(C(c2ccc(C#N)cc2)n2cncn2)cc1 [LETROZOLE]
inhibition in vivo at 10 mg/kg [2]: 3%
inhibition in vivo at 10 mg/kg [3]: 100%
inhibition in vivo at 10 mg/kg [6]: 100%
inhibition in vivo at 10 mg/kg [7]: 6%

N#Cc1ccc(N(Cc2ccc(O)c(C(F)(F)F)c2)n2cnnc2)cc1
IC50 [1]: 0.88 nM

N#Cc1ccc(N(Cc2ccc(F)c(OS(N)(=O)=O)c2)n2cnnc2)cc1
inhibition in vivo at 10 mg/kg [2]: 98%
inhibition in vivo at 10 mg/kg [3]: 20%
inhibition in vivo at 10 mg/kg [5]: 100%
inhibition in vivo at 10 mg/kg [6]: 82%
inhibition in vivo at 10 mg/kg [7]: 33%

COc1cc(CN(c2ccc(C#N)cc2)n2cnnc2)ccc1OS(N)(=O)=O
IC50 [1]: 42 nM
IC50 [8]: 380 nM

N#Cc1ccc(N(Cc2ccc(Br)c(O)c2)n2cnnc2)cc1
IC50 [1]: 0.5 nM

N#Cc1ccc(N(Cc2ccc(F)c(O)c2)n2cnnc2)cc1
IC50 [1]: 0.6 nM

N#Cc1ccc(N(Cc2ccc(OS(N)(=O)=O)cc2)n2cnnc2)cc1
inhibition at 1 µM [9]: 63.4%

N#Cc1ccc(N(Cc2cc(Cl)c(O)c(Cl)c2)n2cnnc2)cc1
IC50 [1]: 7.6 nM

COc1cc(CN(c2ccc(C#N)cc2)n2cnnc2)cc(Cl)c1OS(N)(=O)=O
IC50 [1]: 2.9 nM
IC50 [8]: 536 nM

N#Cc1ccc(N(Cc2ccc(OS(N)(=O)=O)c(C#N)c2)n2cnnc2)cc1
IC50 [1]: 27 nM
IC50 [8]: > 10000 nM

N#Cc1ccc(N(Cc2ccc(C(F)(F)F)c(O)c2)n2cnnc2)cc1
IC50 [1]: 0.4 nM

NS(=O)(=O)Oc1ccc2c3c(c(=O)oc2c1)CCCCC3 [IROSUSTAT]
inhibition in vivo at 10 mg/kg [2]: 100%
inhibition in vivo at 10 mg/kg [7]: 97%

N#Cc1ccc(N(Cc2ccc(O)c(C#N)c2)n2cnnc2)cc1
IC50 [1]: 24 nM

COc1cc(CN(c2ccc(C#N)cc2)n2cnnc2)cc(Cl)c1O
IC50 [1]: 0.51 nM

COc1ccc(CN(c2ccc(C#N)cc2)n2cnnc2)cc1O
IC50 [1]: 1.2 nM
